# Reference: ChEMBL document CHEMBL1145471, “Small molecule regulators of autophagy identified by an image-based high-throughput screen” (Proc Natl Acad Sci U S A, 2007)
# Where a SMILES comes first, the peptide text is derived from it. [ ]: non-standard residue; d: D form. Nle = CCCC[C@H](N)C(=O)O
# Columns and labels:
# Type in all cases: functional
# H4 [1] = test: Increase in long-lived protein degradation in human H4 cells after 4 hrs relative to control; parameters: concentration or dose not given beside the values
# H4 [2] = test: Increase in long-lived protein degradation in human H4 cells after 1 hr relative to control; parameters: concentration or dose not given beside the values
# H4 [3] = test: Increase in long-lived protein degradation in human H4 cells after 24 hrs relative to control; parameters: concentration or dose not given beside the values
# H4 [4] = test: Decrease in FYVE-RFP+ vesicle intensity per cell in human H4 cells after 2 hrs relative to control; parameters: concentration or dose not given beside the values
# How it was run: (§1)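 H4 cells stably expressing FYVE-RFP (H4-FYVE), grown in DMEM with 10% FBS, penicillin/streptomycin and 2 mM L-glutamine at 37°C, 5% CO2, seeded in 96-well plates and exposed to compound. Fixed in 4% paraformaldehyde, nuclei stained with 3 μg/ml DAPI, FYVE-RFP+ vesicles quantified by high-throughput fluorescence microscopy against DMSO control. Triplicate wells, mean ± SD.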
# H4 [5] = test: Increase in light chain 3-GFP+ autophagosome vesicle intensity per cell in human H4 cells at 7.3 uM after 24 hrs by high throughput fluorescence microscopy relative to control
# How it was run: (§2)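 H4 cells stably expressing LC3-GFP, seeded in 96-well plates and exposed to compound for 24 h; fixed in 4% paraformaldehyde, nuclei stained with 3 μg/ml DAPI. Automated fluorescence microscopy scored number, size and intensity of LC3-GFP spots; values expressed relative to DMSO-treated wells, rapamycin positive control. Triplicate wells, mean ± SD; experiments repeated three times.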
# H4 [6] = test: Increase in light chain 3-GFP+ autophagosome vesicle number per cell in human H4 cells at 7.3 uM after 24 hrs by high throughput fluorescence microscopy relative to control
# How it was run: (§3)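 H4 cells stably expressing LC3-GFP, kept in DMEM/10% FBS at 37°C, 5% CO2, were seeded in 96-well plates and exposed to compound for 24 h. Cells were then fixed in 4% paraformaldehyde and stained with 3 μg/ml DAPI. Automated fluorescence microscopy scored the number, size and intensity of LC3-GFP spots. Values are percent of DMSO wells, in triplicate, mean ± SD. Rapamycin served as positive control.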
# H4 [7] = test: Decrease in FYVE-RFP+ vesicle intensity per cell in human H4 cells after 8 hrs relative to control; parameters: concentration or dose not given beside the values; how it was run: as §1
# H4 [8] = test: Increase in light chain 3-GFP+ autophagosome vesicle area per cell in human H4 cells at 7.3 uM after 24 hrs by high throughput fluorescence microscopy relative to control; how it was run: as §2
# H4 [9] = test: Induction of light chain 3-GFP level in human H4 cells at 7.3 uM after 24 hrs by high throughput fluorescence microscopy relative to control; how it was run: as §3
# H4 [10] = test: Decrease in FYVE-RFP+ vesicle intensity per cell in human H4 cells after 4 hrs relative to control; parameters: concentration or dose not given beside the values; how it was run: as §1
# H4 [11] = test: Increase in long-lived protein degradation in human H4 cells after 2 hrs relative to control; parameters: concentration or dose not given beside the values
# H4 [12] = test: Increase in light chain 3-GFP+ autophagosome vesicle number per cell in human H4 cells at 6.3 uM after 24 hrs by high throughput fluorescence microscopy relative to control; how it was run: as §3
# H4 [13] = test: Effect on FYVE-RFP+ vesicle intensity per cell in human H4 cells after 2 hrs relative to control; parameters: concentration or dose not given beside the values; how it was run: as §1
# H4 [14] = test: Effect on FYVE-RFP+ vesicle intensity per cell in human H4 cells after 8 hrs relative to control; parameters: concentration or dose not given beside the values; how it was run: as §1
# H4 [15] = test: Induction of light chain 3-GFP level in human H4 cells at 6.3 uM after 24 hrs by high throughput fluorescence microscopy relative to control; how it was run: as §3
# H4 [16] = test: Increase in light chain 3-GFP+ autophagosome vesicle area per cell in human H4 cells at 6.3 uM after 24 hrs by high throughput fluorescence microscopy relative to control; how it was run: as §2
# H4 [17] = test: Effect on FYVE-RFP+ vesicle intensity per cell in human H4 cells after 4 hrs relative to control; parameters: concentration or dose not given beside the values; how it was run: as §1
# H4 [18] = test: Increase in light chain 3-GFP+ autophagosome vesicle intensity per cell in human H4 cells at 6.3 uM after 24 hrs by high throughput fluorescence microscopy relative to control; how it was run: as §2
# H4 [19] = test: Increase in light chain 3-GFP+ autophagosome vesicle intensity per cell in human H4 cells at 5.4 uM after 24 hrs by high throughput fluorescence microscopy relative to control; how it was run: as §2
# H4 [20] = test: Increase in light chain 3-GFP+ autophagosome vesicle number per cell in human H4 cells at 5.4 uM after 24 hrs by high throughput fluorescence microscopy relative to control; how it was run: as §3
# H4 [21] = test: Increase in light chain 3-GFP+ autophagosome vesicle area per cell in human H4 cells at 5.4 uM after 24 hrs by high throughput fluorescence microscopy relative to control; how it was run: as §2
# H4 [22] = test: Induction of light chain 3-GFP level in human H4 cells at 5.4 uM after 24 hrs by high throughput fluorescence microscopy relative to control; how it was run: as §3
# H4 [23] = test: Increase in light chain 3-GFP+ autophagosome vesicle intensity per cell in human H4 cells at 4.8 uM after 24 hrs by high throughput fluorescence microscopy relative to control; how it was run: as §2
# H4 [24] = test: Increase in light chain 3-GFP+ autophagosome vesicle number per cell in human H4 cells at 4.8 uM after 24 hrs by high throughput fluorescence microscopy relative to control; how it was run: as §3
# H4 [25] = test: Increase in light chain 3-GFP+ autophagosome vesicle area per cell in human H4 cells at 4.8 uM after 24 hrs by high throughput fluorescence microscopy relative to control; how it was run: as §2
# H4 [26] = test: Induction of light chain 3-GFP level in human H4 cells at 4.8 uM after 24 hrs by high throughput fluorescence microscopy relative to control; how it was run: as §3
# H4 [27] = test: Increase in light chain 3-GFP+ autophagosome vesicle number per cell in human H4 cells at 6.5 uM after 24 hrs by high throughput fluorescence microscopy relative to control; how it was run: as §3
# H4 [28] = test: Increase in light chain 3-GFP+ autophagosome vesicle intensity per cell in human H4 cells at 6.5 uM after 24 hrs by high throughput fluorescence microscopy relative to control; how it was run: as §2
# H4 [29] = test: Increase in light chain 3-GFP+ autophagosome vesicle area per cell in human H4 cells at 6.5 uM after 24 hrs by high throughput fluorescence microscopy relative to control; how it was run: as §2
# H4 [30] = test: Induction of light chain 3-GFP level in human H4 cells at 6.5 uM after 24 hrs by high throughput fluorescence microscopy relative to control; how it was run: as §3
compound,measurement,setting,value
CC(C)(c1ccc(OCC2CO2)cc1)c1ccc(OCC2CO2)cc1 (centres undefined),Activity,H4 [1],95.85%
same,Activity,H4 [2],96.5%
same,Activity,H4 [3],91.78%
same,Activity,H4 [4],44.65%
same,Activity,H4 [5],182.11%
same,Activity,H4 [6],156.58%
same,Activity,H4 [7],58.53%
same,Activity,H4 [8],175.52%
same,Activity,H4 [9],132.48%
same,Activity,H4 [10],53.06%
same,Activity,H4 [11],84.65%
CCCNC(=O)[C@H]1O[C@@H]1C(=O)N[C@H](C(=O)N1CCC[C@H]1C(=O)OC)[C@@H](C)CC,Activity,H4 [12],197.44%
same,Activity,H4 [13],65.94%
same,Activity,H4 [1],81%
same,Activity,H4 [14],86.43%
same,Activity,H4 [15],132.2%
same,Activity,H4 [2],115.2%
same,Activity,H4 [3],89.11%
same,Activity,H4 [16],239.2%
same,Activity,H4 [17],79.82%
same,Activity,H4 [18],272.48%
same,Activity,H4 [11],110.18%
N#Cc1cc2c(OCC(O)CN3CCN(C(c4ccccc4)c4ccccc4)CC3)cccc2[nH]1 (centres undefined),Activity,H4 [13],65.87%
same,Activity,H4 [1],101.77%
same,Activity,H4 [14],72.4%
same,Activity,H4 [19],329.96%
same,Activity,H4 [2],90.63%
same,Activity,H4 [3],90.03%
same,Activity,H4 [17],59.79%
same,Activity,H4 [20],224.74%
same,Activity,H4 [11],108.53%
same,Activity,H4 [21],275.43%
same,Activity,H4 [22],94.7%
CNc1ccc2oc(C[C@@H]3OC4(CC[C@@H]3C)O[C@H]([C@@H](C)C(=O)c3ccc[nH]3)[C@H](C)C[C@H]4C)nc2c1C(=O)O (some centres undefined),Activity,H4 [23],15083%
same,Activity,H4 [24],181.04%
same,Activity,H4 [25],172.66%
same,Activity,H4 [26],49.3%
CCCC[C@@H](C=O)NC(=O)[C@H](CC(C)C)NC(=O)[C@H](CC(C)C)NC(C)=O (Ac-Leu-Leu-[Nle]-aldehyde),Activity,H4 [13],72.86%
same,Activity,H4 [27],277.88%
same,Activity,H4 [1],91.35%
same,Activity,H4 [14],88.42%
same,Activity,H4 [2],124.56%
same,Activity,H4 [3],95.45%
same,Activity,H4 [17],84.85%
same,Activity,H4 [28],495.29%
same,Activity,H4 [29],362.79%
same,Activity,H4 [30],96.31%
same,Activity,H4 [11],104.95%
CCOC(=O)[C@H]1O[C@@H]1C(=O)N[C@@H](CC(C)C)C(=O)NCCC(C)C [ALOXISTATIN],Activity,H4 [1],79.98%
same,Activity,H4 [2],84.82%
same,Activity,H4 [3],91.33%
same,Activity,H4 [4],48.31%
same,Activity,H4 [5],244.88%
same,Activity,H4 [6],169.98%
same,Activity,H4 [7],39.61%
same,Activity,H4 [8],195.1%
same,Activity,H4 [9],119.19%
same,Activity,H4 [10],53.97%
same,Activity,H4 [11],76.35%
